Measurements taken from ChEMBL document CHEMBL4513216, “Probing the Open Global Health Chemical Diversity Library for Multistage-Active Starting Points for Next-Generation Antimalarials” (ACS Infect Dis, 2020).

Test: Toxicity liver stage against HepG2, at 10uM
Format: cell-based
Parameters: test concentration 10 uM, cell line HepG2-A16-CD81EGFP
Conditions: human, HepG2-A16-CD81EGFP cells; read-out: INHIBITION
In short: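 Uninfected HepG2-A16-CD81EGFP cells, 3 × 10^3 per well, 1536-well, plated on prespotted compound at 10 μM final, parasite-free screening media added to match infected plates; puromycin 10 μM positive, DMSO 0.5% negative; run in parallel with 48 h PbLuc assay at 37 °C, 5% CO2; viability by CellTiter-Glo luminescence, normalized to controls.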

| Structure (SMILES) | cytotoxicity at 10 µM [%] |
| --- | --- |
| O=S(=O)(c1cnccc1N1CCN(CCO)CC1)N1CCCCC1 | 15.7 |
| Cc1n[nH]c(=O)c2c(NC(=O)CN3CCOC(C)C3)oc(C)c12 (centres undefined) | -0.524 |
| COc1ccc2c(ccn2CCC(=O)NCc2ccc(C(=O)O)cc2)c1 | 2.25 |
| COC(=O)c1ccc(C2SCC(=O)Nc3c2cnn3C(C)(C)C)cc1 (centres undefined) | 2.06 |
| COCCn1cnc2ccc(NC(=O)C3CC3)cc2c1=O | -7.89 |
| Cc1cnc2c(c1NCc1ccccn1)c(=O)n(C)c(=O)n2C | -4.32 |
| O=C1CC(NS(=O)(=O)c2ccc3ccccc3c2)CN1 (centres undefined) | 3.94 |
| COC1(CNC(=O)NCCc2ccccc2)CCSC1 (centres undefined) | -12.6 |
| O=C(NCCn1nc(-n2cncn2)ccc1=O)c1ccc(F)cc1F | -8.78 |
| Cc1nc(-c2noc3ccc(C(=O)NCCN(C)C)cc23)co1 | 2.25 |
| Cn1ccnc1Sc1ccc(S(N)(=O)=O)cn1 | -1.6 |
| COc1cc2nc(C)n(CC(=O)O)c(=O)c2cc1OC | 5.68 |
| COc1cc(CCC(C)O)c(OC)c2c1OCO2 (centres undefined) | 6.79 |
| CN(C)CC(=O)N1Cc2nc(C(=O)NCc3ccncc3)oc2C1 | -8.58 |
| CCC1=N[C@@]2(CC[C@@H]3CN(S(=O)(=O)N(C)C)C[C@@H]32)C(=O)N1CC(C)C | 10.3 |
| Cc1nn(C)c2cnn(CC(=O)NCCc3ccccc3)c12 | 13.4 |
| Cc1nc(CN2CCOCC2c2[nH]ncc2C)cs1 (centres undefined) | 2.15 |
| CN(C)c1nccnc1C1CCCN(c2cnccn2)C1 (centres undefined) | -4.92 |
| COc1ccccc1NC(=O)NCc1nnc(SC)n1C | -0.145 |
| CCn1cc(S(=O)(=O)NCC(c2ccccc2)N2CCOCC2)c(C)n1 (centres undefined) | 2.76 |
| COc1ccccc1CN1CCC(Cc2cnc(CN(C)C)cn2)CC1 | -6.45 |
| CNC(=O)c1ccc(-c2ccc(CNS(=O)(=O)N(C)C)cc2)nc1C | -2.05 |
| O=C(O)C1CN(c2cncc(Cc3ccccc3F)n2)C1 | 5.7 |

| Structure (SMILES) | cytotoxicity at 10 µM [%] |
| --- | --- |
| CCc1nc(CN2CCCN(Cc3noc(C4CC4)n3)CC2)cs1 | -7.35 |
| O=C(Cc1cccnc1)NC1COc2ccccc2C1=O (centres undefined) | -3.77 |
| CS(=O)(=O)c1ccccc1-n1cc(NC(=O)CC2C=CCC2)cn1 (centres undefined) | 1.78 |
| CN(C)CCN(Cc1ccc(C#N)cc1)C(=O)c1ccn(C)c(=O)c1 | 16.8 |
| C=C(C)CNc1nc(CS(=O)(=O)c2ccccc2)cs1 | -8.37 |
| COCCN(Cc1coc(-c2cccc(Cl)c2)n1)C1CC1 | 3.92 |
| CN(CCOCC(F)(F)F)CC1CCN(CCO)CC1 | 5.68 |
| CC1(C)CCN1C(=O)c1cc(F)cc2[nH]cnc12 | -7.09 |
| Cc1nn(C)c(Cl)c1C1CCCN1Cc1nnc(C2CC2)n1C (centres undefined) | -2.24 |
| CCN1CC(COC(=O)c2cc(Br)ccc2F)CC1=O (centres undefined) | 5.09 |
| CSCC(C)(O)CNC(=O)Nc1ccc(C)cc1Br (centres undefined) | -9.83 |
| O=C(C1CCS(=O)(=O)C1)N1CCC(=Cc2cccc(F)c2)CC1 (centres undefined) | 10.6 |
| COc1ncc(NCc2ccc(C#N)cc2)cc1C(N)=O | 0.217 |
| CCC(=O)N1CCN(c2ccc(C(=O)OC)cc2)CC1C (centres undefined) | -13.5 |
| Nc1cc2c(nn1)CCN(C(=O)Cc1ccc3c(c1)CCCC3)C2 | 0.696 |
| Cn1c(NCC(=O)N2CCCC2)c(C#N)c(=O)n(C)c1=O | 15.4 |
| Clc1ccc(C2(NCc3noc(C4CC4)n3)CCC2)cc1 | 5.04 |
| CC(O)CN1CCN(C(=O)CCOC(C)C)CC1 (centres undefined) | -3.86 |
| Cc1nn(C)c(N(C)C)c1CNCc1ccnn1C | -3.35 |
| CCc1ncc2c(n1)CN(Cc1nnc(CC)o1)CC2 | -8.8 |
| Nc1ncc(C(=O)N2CCN(c3nccs3)CC2)cc1Cl | -3.78 |
| CNC(=O)COC(=O)c1ccoc1CN1c2ccccc2CC1C (centres undefined) | 0.165 |
| OCC1CCCN1c1cc(NCCNc2cccnn2)ncn1 (centres undefined) | 18.5 |

| Structure (SMILES) | cytotoxicity at 10 µM [%] |
| --- | --- |
| O=C(C1CC1)N1CCCC1c1nnc2n1CCCCC2 (centres undefined) | -0.614 |
| CCc1nc(CN(C)Cc2nnc(-c3cccs3)o2)cs1 | 6.37 |
| Cc1nsc(NC2CCN(c3ccccc3OC(F)F)C2=O)n1 (centres undefined) | 2.14 |
| CN(Cc1cc(=O)c(O)co1)C1CCCN(c2ccccc2)C1 (centres undefined) | -3.17 |
| Cc1n[nH]c(C2CN(CCCOc3cccc(Cl)c3)CCO2)n1 (centres undefined) | -5.57 |
| CC1(C(=O)Nc2ccc(F)c(-n3cccc3)c2)CCOCC1 | -0.0972 |
| Cc1ccc(C(NC(=O)Cn2cc(C3CC3)nn2)C2CC2)cc1 (centres undefined) | -5.36 |
| CC(C)(C)Cc1nnc(NCc2cccc(C#N)c2)o1 | -16.1 |
| CCc1ncc(C(=O)NC(C)(C)CC)s1 | -0.343 |
| CC(C)CN1C(=O)C2(CCCC2)NC1c1cccnc1 (centres undefined) | 3.71 |
| Cc1cccc(-n2cnc(Cl)c2C(=O)O)c1 | -1.26 |
| Cc1csc(C(C#N)C(=O)Nc2ccccc2)n1 (centres undefined) | 12.6 |
| O=C(NCc1ccco1)N1CCOC(c2ccccc2Cl)C1 (centres undefined) | -1.91 |
| CCOC(=O)CN(C)Cc1cnc(C)s1 | 20.2 |
| COc1ccc(CNC2CCN(c3ccccc3)C2)cc1O (centres undefined) | 8.63 |
| COc1ccccc1CC(=O)NC1CCCc2cn[nH]c21 (centres undefined) | 17.1 |
| CN(C)C(=O)N1CCN(C(=O)c2ccn3ccnc3c2)CC1 | -5.02 |
| CCN(Cc1csc(CS(C)(=O)=O)n1)c1cccc(F)c1 | 7.25 |
| Cn1cccc1C(=O)NC1(C(=O)NCC2CC2)CCCC1 | -3.29 |
| COCC1CN(C(=O)Nc2cc(Cl)ccc2F)CCO1 (centres undefined) | 10.7 |
| COc1cc(C(=O)N(CCC#N)Cc2ccccn2)cc(OC)c1C | -15.1 |
| COCCCN(CCOC)C(=O)Nc1ccc(C)cc1C | 4.16 |
| CCn1ccnc1CN1CCN(CCC(=O)NC(C)(C)C)CC1C (centres undefined) | -15.8 |

| Structure (SMILES) | cytotoxicity at 10 µM [%] |
| --- | --- |
| CC(=O)N1CC2(CCNCC2)c2cc(C)ccc21 | -73.2 |
| O=C(C1CCOCC1)N1C[C@@H]2[C@@H](C1)OCC(=O)N2CC1CC1 | 2.29 |
| Cc1nonc1OCCNC(=O)COc1ccc(F)cc1F | -1.17 |
| CC(C)[C@H]1COC(=O)N1Cc1nccn1C(C)C | 6.35 |
| Cc1cc(C)n(Cc2cc(C(=O)N3CCCCC3c3nccs3)n[nH]2)n1 (centres undefined) | 13.8 |
| CCC(C(=O)NC1(COC)CCCC1)n1cccn1 (centres undefined) | -3.41 |
| CC(C)=CCn1ncc(N2CCOCC2)cc1=O | -9.96 |
| CC(=O)N1CCc2[nH]cnc2C12CCN(C(=O)Cc1ccccn1)CC2 | 1.76 |
| CCC(NC(=O)c1cc(NC(C)=O)ccc1Cl)c1cc(C)ccn1 (centres undefined) | -16.5 |
| Cc1ccnc(CNC(=O)C2CC(=O)N(CCN(C)C)C2)c1 (centres undefined) | -5.79 |
| COc1ccccc1CN1C(=O)O[C@@H]2CN(S(=O)(=O)N(C)C)C[C@@H]21 | 2.54 |
| CCc1cnc(NCc2ccccc2Cn2cccn2)nc1 | -2.45 |
| COc1cc(OC)c2nc(NCCN3CCNC3=O)cc(C)c2c1 | -3.4 |
| CCCOC1CCCN(c2nc(CC)nc3c2cnn3C)C1 (centres undefined) | -3.29 |
| CC(C)Oc1cccc2c1c(NC(=O)CN(C)C)nn2CC(F)(F)F | -9.69 |
| Cc1nn(-c2ccccc2)c2nc(C(C)(C)CN3CCN(C)CC3)[nH]c12 | -2.13 |
| CCN1CCCC(c2c(-c3ccccc3)ncn2CCc2c[nH]cn2)C1 (centres undefined) | -10.9 |
| O=C(NCCn1ccnc1-c1cc2n(n1)CCNC2)c1ccc(F)cc1 | -16.9 |
| CCc1cnc(C)nc1N(C)CCCc1cnn(C)c1 | -10 |
| CC1(C)CNC(=O)c2nc(CCN3CCC(C(N)=O)CC3)[nH]c2C1 | -1.35 |
| CC(C)n1cnnc1CN(C)C(=O)C1CCCN(C2CCN(C)CC2)C1 (centres undefined) | -1.26 |
| COCC(NC(=O)c1cc(NC(C)=O)ccc1Cl)c1ccccn1 (centres undefined) | -12.1 |
| O=C(c1cncc(N2CCC3(CC2)NCCNC3=O)n1)N1CCCCC1 | -2.4 |

| Structure (SMILES) | cytotoxicity at 10 µM [%] |
| --- | --- |
| CCCn1cc(C(=O)N(C)Cc2nc(-c3ccccn3)no2)c(C)n1 | 0.334 |
| CC(C)(N)CN1CCC(c2nnc(CN3CCCC3)n2C2CC2)CC1 | 19.2 |
| O=C(Nc1cccc(F)c1)C1CCCN1c1nccs1 (centres undefined) | -4.72 |
| NC(=O)C(NCc1nn(-c2ccccc2)c2c1CCC2)c1ccccc1 (centres undefined) | -5.86 |
| COc1cccc(CNCC2CCN(CC(C)O)CC2)c1OC (centres undefined) | -0.191 |
| CSCC(=O)N1CCCN(Cc2cscn2)CC1 | -5.28 |
| Cc1ccccc1-c1noc(CN2CCc3cncnc3C2)n1 | -11.5 |
| COc1cc(C(=O)N2CCCC(CNS(C)(=O)=O)C2)cc(OC)c1C (centres undefined) | -7.69 |
| CCCc1nnsc1C(=O)N1CCN(CC(O)c2ccco2)CC1 (centres undefined) | -7.86 |
| CC(=O)N1CCCCCC1C1CCN(Cc2nc(C(C)C)no2)CC1 (centres undefined) | 6.27 |
| CN(C)Cc1cc(C2CCCCN2S(=O)(=O)Cc2ccccc2)nn1C (centres undefined) | 0.57 |
| O=C1NCCCCC1NCc1csc(-c2ccccn2)n1 (centres undefined) | 7.5 |
| Cc1sc(Br)cc1S(=O)(=O)NCCCN | 0.973 |
| Cc1ccc2c(n1)N(C)CCN(C(=O)C1CC1)C2 | -2.15 |
| Cc1cccc(CC(=O)N2CCCCC2CN)c1 (centres undefined) | 5.68 |
| O=C(c1cocn1)N1CCC2(CC1)COC(COCc1ccccn1)C2 (centres undefined) | -116 |
| O=C1[C@H]2CN(Cc3ccoc3)C[C@H]2CN1Cc1cccnc1 | -76.5 |
| CN(C)C(=O)CN1CCC2(C1)CN(CC1CCOC1)C2 (centres undefined) | 8.43 |
| Cc1ccc(N2CCN(Cc3ccccc3)C3(CCNCC3)C2=O)cn1 | 12.1 |
| CN(C)C(=O)CN1C[C@H]2CC[C@@H](C1)N(C(=O)CCCn1cncn1)C2 | 0.612 |
| C/C(Cl)=C/CNC(=O)C1CCC2(CC1)CN(C)C(=O)c1ccccc1O2 (centres undefined) | 4.52 |
| O=C(O)c1cc(C=Cc2cccc3ccccc23)ncn1 | -12.1 |
